Test results: paper PMC5003403 (Clinical breast cancer, 2012)

Legend:
[1] = system: serum IGFBP-3 (IGF-binding protein 3); test: Serum IGFBP-3 levels; assay type: in vivo, human; details: Day 7 (exemestane alone); mean ± SD; n 22
Summary of the method: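 Serum was taken at baseline, after 1 week of single-agent oral exemestane 25 mg daily (day 7), and at day 120 (±7). About 5 mL venous blood went into serum separator tubes, clotted for at least 30 min and was centrifuged at 3000 rpm for 10 min. Serum was frozen at −70°C until assay. Day differences were tested by repeated-measures ANOVA.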

[2] = system: serum IGF-1 (insulin-like growth factor 1); test: Serum IGF-1 levels; assay type: in vivo, human; details: Day 7 (exemestane alone); mean ± SD; n 23
[3] = assay type: in vivo; details: human, plasma, oral, 25 mg
Summary of the method: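 Nine patients took oral 25 mg daily with food from day 1, adding intramuscular 250 mg fulvestrant from day 8 every 28 ± 5 days. Plasma was sampled over 24 h after the day-7 dose and again after about 120 ± 7 days of combination. Samples went into prechilled heparinised tubes on ice, spun at 1000–1200g for 10–15 min at 4°C and held at about −70°C. LC-MS/MS, LLOQ 0.1 ng/mL. Noncompartmental analysis: Cmax by inspection, AUC by linear trapezoid, t1/2 = 0.693/λz.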

SMILES: C=C1C[C@@H]2[C@H](CC[C@]3(C)C(=O)CC[C@@H]23)[C@@]2(C)C=CC(=O)C=C12 [Exemestane]
- IGFBP-3 serum level [1]: 5273 ± 1372 ng/mL
- IGF-1 serum level [2]: 141 ± 55.1 ng/mL
- AUC(0-t) [3]: 61.7 ± 17.1 ng·h/mL
- Cmax [3]: 20.1 ± 7.7 ng/mL
- half-life [3]: 7.94 ± 1.32 h
